The source made the active and inactive calls. The calls are words filed in the database; no cut-off is given here.
Tests used:
[1] = molecular target: T1, Voltage-gated potassium channel, KQT; KCNQ2(Kv7.2)/KCNQ3(Kv7.3) (Homo sapiens) (UniProt O43526+O43525); assay: Activation of KCNQ2/Q3 expressed in CHO cells at 100 uM by atomic absorption Rb'+ efflux assay; format: cell-based
Method in brief: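 Stable KCNQ2/KCNQ3 CHO cells were Rb+-loaded 3 h at 37 °C and washed. Compound was given once at a single screening concentration in 20 mM K+ depolarization buffer for 10 min. Supernatant Rb+ was measured by flame atomic absorption at 780 nm. A rubidium response under 15% of control was scored as no activity.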

[2] = molecular target: Voltage-gated potassium channel, KQT; KCNQ2(Kv7.2)/KCNQ3(Kv7.3) (Homo sapiens, UniProt O43525+O43526); assay: Activation of KCNQ2/Q3 expressed in CHO cells by atomic absorption Rb'+ efflux assay; format: cell-based
Chain of Voltage-gated potassium channel, KQT; KCNQ2(Kv7.2)/KCNQ3(Kv7.3) (O43526 whole entry): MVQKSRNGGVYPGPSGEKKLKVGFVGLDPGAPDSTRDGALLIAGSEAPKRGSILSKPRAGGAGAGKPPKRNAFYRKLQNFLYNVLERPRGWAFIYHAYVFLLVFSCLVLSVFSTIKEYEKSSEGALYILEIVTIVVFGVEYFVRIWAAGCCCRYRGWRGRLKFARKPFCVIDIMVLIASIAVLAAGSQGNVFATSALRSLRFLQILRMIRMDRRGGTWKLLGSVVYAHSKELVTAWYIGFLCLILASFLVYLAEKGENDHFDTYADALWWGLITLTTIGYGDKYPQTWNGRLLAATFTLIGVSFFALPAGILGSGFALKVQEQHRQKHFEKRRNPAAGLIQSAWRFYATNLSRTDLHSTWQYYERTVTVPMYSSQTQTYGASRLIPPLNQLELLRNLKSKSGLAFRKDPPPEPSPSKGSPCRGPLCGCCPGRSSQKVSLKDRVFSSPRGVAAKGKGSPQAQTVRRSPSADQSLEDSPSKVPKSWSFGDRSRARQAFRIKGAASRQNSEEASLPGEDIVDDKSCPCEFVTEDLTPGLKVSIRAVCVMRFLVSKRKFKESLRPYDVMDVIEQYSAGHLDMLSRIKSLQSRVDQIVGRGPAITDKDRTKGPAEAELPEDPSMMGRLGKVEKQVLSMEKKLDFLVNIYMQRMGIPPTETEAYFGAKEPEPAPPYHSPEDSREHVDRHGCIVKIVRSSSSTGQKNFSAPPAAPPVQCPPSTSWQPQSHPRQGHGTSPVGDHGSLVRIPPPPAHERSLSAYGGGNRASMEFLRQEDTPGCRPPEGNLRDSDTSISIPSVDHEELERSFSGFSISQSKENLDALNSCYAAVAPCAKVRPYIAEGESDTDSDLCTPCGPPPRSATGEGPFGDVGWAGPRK
Chain of Voltage-gated potassium channel, KQT; KCNQ2(Kv7.2)/KCNQ3(Kv7.3) (O43525 whole entry): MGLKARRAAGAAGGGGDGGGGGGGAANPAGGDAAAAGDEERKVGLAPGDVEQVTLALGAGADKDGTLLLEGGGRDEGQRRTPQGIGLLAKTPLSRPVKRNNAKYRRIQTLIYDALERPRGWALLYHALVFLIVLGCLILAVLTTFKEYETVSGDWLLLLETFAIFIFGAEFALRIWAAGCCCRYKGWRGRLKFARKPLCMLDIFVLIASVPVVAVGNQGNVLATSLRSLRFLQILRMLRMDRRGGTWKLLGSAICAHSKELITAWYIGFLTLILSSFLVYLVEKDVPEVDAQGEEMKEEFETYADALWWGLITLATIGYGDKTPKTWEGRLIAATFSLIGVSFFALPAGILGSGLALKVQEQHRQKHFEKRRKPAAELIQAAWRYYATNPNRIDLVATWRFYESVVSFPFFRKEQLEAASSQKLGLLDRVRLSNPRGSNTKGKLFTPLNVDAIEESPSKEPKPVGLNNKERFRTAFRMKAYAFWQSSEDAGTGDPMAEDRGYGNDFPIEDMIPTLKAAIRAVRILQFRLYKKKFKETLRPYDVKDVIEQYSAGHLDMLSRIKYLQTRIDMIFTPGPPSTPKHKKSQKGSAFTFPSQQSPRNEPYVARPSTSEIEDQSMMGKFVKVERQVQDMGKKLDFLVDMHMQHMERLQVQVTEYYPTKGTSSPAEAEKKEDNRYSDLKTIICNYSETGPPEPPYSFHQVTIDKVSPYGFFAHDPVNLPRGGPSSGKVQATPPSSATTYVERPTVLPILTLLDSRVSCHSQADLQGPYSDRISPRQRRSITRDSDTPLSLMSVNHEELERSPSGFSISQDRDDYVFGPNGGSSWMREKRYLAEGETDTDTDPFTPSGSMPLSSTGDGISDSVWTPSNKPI
Method in brief: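 CHO cells stably expressing KCNQ2/KCNQ3 were plated at 20,000 cells/well overnight at 37 °C. They were loaded 3 h in buffer containing 5.4 mM RbCl (pH 7.4), then washed three times with 5.4 mM KCl buffer. Compound was applied in 20 mM K+ depolarization buffer for 10 min. Supernatant Rb+ was read by flame atomic absorption at 780 nm against a 0–5 mg/l calibration. EC50 from n = 3.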

[3] = molecular target: T1, Voltage-gated potassium channel, KQT; KCNQ2(Kv7.2)/KCNQ3(Kv7.3) (Homo sapiens); assay: Activation of human KCNQ2/Q3 expressed in CHO cells assessed as increase in channel current at -40 mV holding potential at 10 uM by whole cell patch-clamp assay; format: cell-based
Method in brief: (§1)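 Perforated whole-cell patch clamp was run on CHO cells stably expressing KCNQ2/KCNQ3. Cells were held at −80 mV for 500 ms, stepped to −40 mV for 800 ms, then returned to −80 mV for 800 ms. The activation current and the deactivation tail current were measured, with a time course of current recorded at −40 mV.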

[4] = molecular target: T1, Voltage-gated potassium channel, KQT; KCNQ2(Kv7.2)/KCNQ3(Kv7.3) (Homo sapiens); assay: Activation of human KCNQ2/Q3 expressed in CHO cells held at -80 mV for 500 ms followed by depolarized to -40 mV for 800 ms followed by 800 ms pulse-back to -80 mV assessed as increase in both activation and deactivation tail current at 10 uM by whole cell patch-clamp assay
[5] = molecular target: T1, Voltage-gated potassium channel, KQT; KCNQ2(Kv7.2)/KCNQ3(Kv7.3) (Homo sapiens); assay: Activation of human KCNQ2/Q3 expressed in CHO cells held at -80 mV for 500 ms followed by depolarized to -40 mV for 800 ms followed by 800 ms pulse-back to -80 mV assessed as increase in both activation and deactivation tail current at 100 uM by whole cell patch-clamp assay
[6] = molecular target: T1, Voltage-gated potassium channel, KQT; KCNQ2(Kv7.2)/KCNQ3(Kv7.3) (Homo sapiens); assay: Activation of human KCNQ2/Q3 expressed in CHO cells assessed as increase in channel current at -40 mV holding potential at 100 uM by whole cell patch-clamp assay; format: cell-based; method in brief: as §1
[7] = molecular target: T2, Potassium voltage-gated channel subfamily KQT member 1 (Homo sapiens, UniProt P51787); assay: Activation of KCNQ1 expressed in HEK293 cells by atomic absorption Rb'+ efflux assay; format: cell-based
T2 sequence (P51787 whole entry): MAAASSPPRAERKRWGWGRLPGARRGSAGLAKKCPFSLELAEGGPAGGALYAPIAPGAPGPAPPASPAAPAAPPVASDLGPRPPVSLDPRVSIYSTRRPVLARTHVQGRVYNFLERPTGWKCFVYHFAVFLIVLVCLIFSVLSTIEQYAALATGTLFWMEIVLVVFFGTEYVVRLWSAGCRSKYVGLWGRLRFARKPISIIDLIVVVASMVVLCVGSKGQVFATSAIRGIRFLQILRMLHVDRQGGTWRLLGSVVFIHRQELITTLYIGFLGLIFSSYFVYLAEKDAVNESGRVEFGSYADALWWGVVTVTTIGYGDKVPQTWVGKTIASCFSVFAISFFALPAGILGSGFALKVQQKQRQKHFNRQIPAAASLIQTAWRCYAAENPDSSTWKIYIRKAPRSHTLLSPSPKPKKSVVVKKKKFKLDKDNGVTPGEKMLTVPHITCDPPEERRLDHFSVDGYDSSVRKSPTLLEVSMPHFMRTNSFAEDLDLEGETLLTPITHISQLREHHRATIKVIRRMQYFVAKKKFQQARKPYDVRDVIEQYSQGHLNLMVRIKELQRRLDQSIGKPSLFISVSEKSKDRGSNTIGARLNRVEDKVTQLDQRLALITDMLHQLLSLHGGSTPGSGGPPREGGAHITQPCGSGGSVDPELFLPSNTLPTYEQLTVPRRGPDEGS
Method in brief: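 HEK293 cells stably expressing KCNQ1 (G418 selection) were plated at 20,000 cells/well overnight. They were loaded 3 h with 5.4 mM RbCl buffer at 37 °C and washed. Compound was applied in 20 mM K+ depolarization buffer for 10 min. Supernatant Rb+ was measured by flame atomic absorption at 780 nm. EC50 from n = 3.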

[8] = Selectivity ratio of EC50 for KCNQ1 to KCNQ2/Q3 by atomic absorption Rb'+ efflux assay

Structure (SMILES)	EC50 [2] [nM]	also measured
O=c1cc(C(F)(F)F)[nH]c2c(-c3ccccc3)cnn12	–	Activity [1]: inactive
O=c1cc(C(F)(F)F)[nH]c2c(-c3cccc4ccccc34)c(C(F)(F)F)nn12	4980	–
O=c1cc(CCl)[nH]c2c(-c3cccc4ccccc34)c(C(F)(F)F)nn12	1250	–
O=c1cc(-c2cc(F)c(F)c(F)c2F)[nH]c2c(-c3ccccc3)c(C(F)(F)F)nn12	600	–
CCOC(=O)c1c(C(F)(F)F)nn2c(=O)cc(CCl)[nH]c12	–	Activity [1]: inactive
CC(C)(C)c1cc(=O)n2nc(C(F)(F)F)c(-c3cccc4ccccc34)c2[nH]1	19300	–
O=c1cc(CCl)[nH]c2c(-c3ccc(Cl)cc3)c(C(F)(F)F)nn12	2330	–
COc1ccc(-c2cc(=O)n3nc(C(F)(F)F)c(-c4ccccc4)c3[nH]2)cc1	1930	–
O=c1cc(-c2cc(F)c(F)cc2F)[nH]c2c(-c3ccc(Cl)cc3)c(C(F)(F)F)nn12	210	–
CCOC(=O)Nc1ccc(NCc2ccc(F)cc2)cc1N [EZOGABINE]	430	Activity [3]: Active
O=c1cc(-c2cc(F)c(Cl)nc2Cl)[nH]c2c(-c3cccc4ccccc34)c(C(F)(F)F)nn12	150	Activity [3]: Active; Activity [4]: Active
O=c1cc(C(F)(F)F)[nH]c2c(-c3c[nH]c4ccccc34)c(C(F)(F)F)nn12	–	Activity [1]: inactive
Cc1cc(O)n2nc(C(F)(F)F)c(-c3ccccc3)c2n1	–	Activity [1]: inactive
O=c1cc(C(F)F)[nH]c2c(-c3ccccc3)c(C(F)(F)F)nn12	4290	–
O=c1cc(C(F)(F)F)[nH]c2c(-c3ccccc3)c(C(F)(F)F)nn12	1460	Activity [5]: Active; Activity [6]: Active
Cc1nn2c(=O)cc(CCl)[nH]c2c1-c1ccccc1	–	Activity [1]: inactive
O=c1cc(-c2cccc([N+](=O)[O-])c2)[nH]c2c(-c3ccccc3)c(C(F)(F)F)nn12	570	–
Oc1cc(-c2ccccc2)nc2c(-c3ccccc3)c(C(F)(F)F)nn12	–	Activity [1]: inactive
O=c1cc(CCl)[nH]c2c(-c3ccccc3)c(C(F)(F)F)nn12	2270	Activity [5]: Active; Activity [6]: Active
O=c1cc(CN2CCCCC2)[nH]c2c(-c3ccccc3)c(C(F)(F)F)nn12	–	Activity [1]: inactive
O=c1cc(-c2cccc([N+](=O)[O-])c2)[nH]c2c(-c3cccs3)c(C(F)(F)F)nn12	580	–
COc1ccc(-c2c(C(F)(F)F)nn3c(=O)cc(-c4cc(F)c(Cl)nc4Cl)[nH]c23)cc1OC	230	–
O=c1cc(C(F)(F)F)[nH]c2c(-c3ccc(Cl)cc3)c(C(F)(F)F)nn12	2060	–
O=c1cc(-c2cc(F)c(F)c(F)c2F)[nH]c2c(-c3cccs3)c(C(F)(F)F)nn12	160	–
CC(C)(C)c1cc(=O)n2nc(C(F)(F)F)c(-c3ccccc3)c2[nH]1	6190	–
O=c1cc(-c2cc(F)c(Cl)nc2Cl)[nH]c2c(-c3ccccc3)c(C(F)(F)F)nn12	60	Activity [3]: Active; Activity [4]: Active; EC50 [7]: 49300 nM; Ratio EC50 [8]: 800
